# Assay results: ChEMBL document CHEMBL4359830, “Discovery and structure-activity relationship of novel diphenylthiazole derivatives as BTK inhibitor with potent activity against B cell lymphoma cell lines” (Eur J Med Chem, 2019)
# Columns and labels:
# Raji [1] = assay: Cell cycle arrest in human Raji cells assessed as accumulation at G2/M phase at 1 uM measured after 48 hrs by propidium iodide/RNase staining based flow cytometric analysis (reference value: 18.14 %); format: functional
# Ramos [2] = assay: Cell cycle arrest in human Ramos cells assessed as accumulation at G0/G1 phase at 1 uM measured after 48 hrs by propidium iodide/RNase staining based flow cytometric analysis (reference value: 37.66 %); format: functional
# Ramos [3] = assay: Induction of apoptosis in human Ramos cells assessed as late apoptotic cells at 3 uM measured after 15 mins by Annexin-V-APC staining-based flow cytometric analysis (reference value: 1.85 %); format: functional
# Raji [4] = assay: Induction of apoptosis in human Raji cells assessed as early apoptotic cells at 3 uM measured after 15 mins by Annexin-V-APC staining-based flow cytometric analysis (reference value: 0.021 %); format: functional
# Ramos [5] = assay: Induction of apoptosis in human Ramos cells assessed as late apoptotic cells at 1 uM measured after 15 mins by Annexin-V-APC staining-based flow cytometric analysis (reference value: 1.85 %); format: functional
# Raji [6] = assay: Cell cycle arrest in human Raji cells assessed as accumulation at G0/G1 phase at 1 uM measured after 48 hrs by propidium iodide/RNase staining based flow cytometric analysis (reference value: 48.68 %); format: functional
# Raji [7] = assay: Induction of apoptosis in human Raji cells assessed as necrotic cells at 5 uM measured after 15 mins by Annexin-V-APC staining-based flow cytometric analysis (reference value: 1.87 %); format: functional
# Ramos [8] = assay: Induction of apoptosis in human Ramos cells assessed as viable cells at 5 uM measured after 15 mins by Annexin-V-APC staining-based flow cytometric analysis (reference value: 96.5 %); format: functional; settings: Homo sapiens, Ramos, 0.25 h; read-out: Activity
# Raji [9] = assay: Induction of apoptosis in human Raji cells assessed as early apoptotic cells at 5 uM measured after 15 mins by Annexin-V-APC staining-based flow cytometric analysis (reference value: 0.021 %); format: functional
# Ramos [10] = assay: Induction of apoptosis in human Ramos cells assessed as late apoptotic cells at 5 uM measured after 15 mins by Annexin-V-APC staining-based flow cytometric analysis (reference value: 1.85 %); format: functional
# Ramos [11] = assay: Induction of apoptosis in human Ramos cells assessed as late apoptotic cells at 0.1 uM measured after 15 mins by Annexin-V-APC staining-based flow cytometric analysis (reference value: 1.85 %); format: functional
# Ramos [12] = assay: Cell cycle arrest in human Ramos cells assessed as accumulation at S phase at 5 uM measured after 48 hrs by propidium iodide/RNase staining based flow cytometric analysis (reference value: 56.35 %); format: functional
# Ramos [13] = assay: Antiproliferative activity against human Ramos cells at 40 uM measured after 72 hrs by CCK-8 assay relative to control; format: functional; settings: Homo sapiens, Ramos, 72 h
# In short: (§1)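 Ramos or Raji cells in RPMI-1640 with 10% FBS and 1% penicillin-streptomycin at 37 °C, 5% CO2. Seeded at 2000–3000 cells/well one day before compound addition. Exposure 72 h, then CCK-8 with absorbance at 450 nm. […] Single-point inhibition at 40 µM reported as mean ± standard deviation.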
# Ramos [14] = assay: Induction of apoptosis in human Ramos cells assessed as viable cells at 1 uM measured after 15 mins by Annexin-V-APC staining-based flow cytometric analysis (reference value: 96.5 %); format: functional; settings: 0.25 h, read-out: Activity
# Ramos [15] = assay: Cell cycle arrest in human Ramos cells assessed as accumulation at G2/M phase at 5 uM measured after 48 hrs by propidium iodide/RNase staining based flow cytometric analysis (reference value: 5.98 %); format: functional
# Raji [16] = assay: Induction of apoptosis in human Raji cells assessed as late apoptotic cells at 5 uM measured after 15 mins by Annexin-V-APC staining-based flow cytometric analysis (reference value: 0.57 %); format: functional
# Raji [17] = assay: Cell cycle arrest in human Raji cells assessed as accumulation at G2/M phase at 5 uM measured after 48 hrs by propidium iodide/RNase staining based flow cytometric analysis (reference value: 18.14 %); format: functional
# Ramos [18] = assay: Induction of apoptosis in human Ramos cells assessed as necrotic cells at 0.1 uM measured after 15 mins by Annexin-V-APC staining-based flow cytometric analysis (reference value: 1.50 %); format: functional
# Raji [19] = assay: Induction of apoptosis in human Raji cells assessed as early apoptotic cells at 1 uM measured after 15 mins by Annexin-V-APC staining-based flow cytometric analysis (reference value: 0.021 %); format: functional
# Raji [20] = assay: Antiproliferative activity against human Raji cells at 40 uM measured after 72 hrs by CCK-8 assay relative to control; format: functional; settings: Homo sapiens, Raji, 72 h; in short: as §1
# Ramos [21] = assay: Induction of apoptosis in human Ramos cells assessed as early apoptotic cells at 5 uM measured after 15 mins by Annexin-V-APC staining-based flow cytometric analysis (reference value: 0.14 %); format: functional
# Raji [22] = assay: Cell cycle arrest in human Raji cells assessed as accumulation at S phase at 0.1 uM measured after 48 hrs by propidium iodide/RNase staining based flow cytometric analysis (reference value: 33.18 %); format: functional
# Raji [23] = assay: Antiproliferative activity against human Raji cells measured after 72 hrs by CCK-8 assay; format: functional, cell-based; in short: as §1
# Ramos [24] = assay: Induction of apoptosis in human Ramos cells assessed as necrotic cells at 1 uM measured after 15 mins by Annexin-V-APC staining-based flow cytometric analysis (reference value: 1.50 %); format: functional
# Ramos [25] = assay: Induction of apoptosis in human Ramos cells assessed as viable cells at 3 uM measured after 15 mins by Annexin-V-APC staining-based flow cytometric analysis (reference value: 96.5 %); format: functional; settings: 0.25 h, read-out: Activity
# Raji [26] = assay: Cell cycle arrest in human Raji cells assessed as accumulation at G0/G1 phase at 5 uM measured after 48 hrs by propidium iodide/RNase staining based flow cytometric analysis (reference value: 48.68 %); format: functional
# Raji [27] = assay: Induction of apoptosis in human Raji cells assessed as necrotic cells at 1 uM measured after 15 mins by Annexin-V-APC staining-based flow cytometric analysis (reference value: 1.87 %); format: functional
# Raji [28] = assay: Induction of apoptosis in human Raji cells assessed as early apoptotic cells at 0.1 uM measured after 15 mins by Annexin-V-APC staining-based flow cytometric analysis (reference value: 0.021 %); format: functional
# Raji [29] = assay: Induction of apoptosis in human Raji cells assessed as viable cells at 1 uM measured after 15 mins by Annexin-V-APC staining-based flow cytometric analysis (reference value: 97.5 %); format: functional; settings: 0.25 h, read-out: Activity
# Ramos [30] = assay: Antiproliferative activity against human Ramos cells measured after 72 hrs by CCK-8 assay; format: functional, cell-based; in short: as §1
# [31] = target: Tyrosine-protein kinase BTK (Homo sapiens, UniProt Q06187); assay: Inhibition of BTK in anti-IgM-stimulated human Raji cells assessed as decrease in auto-phosphorylation at Y223 residue after 48 hrs by Western blot analysis; format: cell-based
# Sequence of Tyrosine-protein kinase BTK (Q06187 whole entry): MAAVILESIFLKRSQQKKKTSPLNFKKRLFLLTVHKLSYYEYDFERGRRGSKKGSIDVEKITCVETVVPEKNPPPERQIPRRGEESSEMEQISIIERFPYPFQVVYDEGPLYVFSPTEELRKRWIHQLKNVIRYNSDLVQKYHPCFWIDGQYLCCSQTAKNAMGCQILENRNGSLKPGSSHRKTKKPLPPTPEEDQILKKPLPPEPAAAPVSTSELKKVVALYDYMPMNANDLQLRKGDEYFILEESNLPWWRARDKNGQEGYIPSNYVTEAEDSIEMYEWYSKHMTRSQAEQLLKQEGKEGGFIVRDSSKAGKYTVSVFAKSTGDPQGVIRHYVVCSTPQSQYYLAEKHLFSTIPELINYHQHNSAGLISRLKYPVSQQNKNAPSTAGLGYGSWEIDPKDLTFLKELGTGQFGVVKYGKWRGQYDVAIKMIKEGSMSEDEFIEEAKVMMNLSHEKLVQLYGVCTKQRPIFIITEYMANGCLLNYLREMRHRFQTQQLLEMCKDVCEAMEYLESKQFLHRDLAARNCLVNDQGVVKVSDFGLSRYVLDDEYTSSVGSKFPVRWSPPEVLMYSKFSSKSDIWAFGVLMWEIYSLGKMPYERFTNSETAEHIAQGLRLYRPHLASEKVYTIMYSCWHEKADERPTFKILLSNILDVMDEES
# In short: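 Cells were stimulated with anti-IgM and exposed to serial dilutions for 48 h. Lysis was in 2× Laemmli buffer with 2.5% β-mercaptoethanol at 4 °C for 15 min, then boiling for 5 min. Proteins were separated on 10% SDS-PAGE and moved to nitrocellulose. Blots were probed overnight (12–18 h, 4 °C) with phospho-BTK Tyr223, phospho-PLCγ2 Tyr1217 and β-actin antibodies (1:1000), then anti-rabbit HRP, with chemiluminescent detection.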
smiles,measurement,setting,value
CN1CCN(c2ccc(Nc3nc(-c4cccc(NC(=O)c5ccc(F)c(Cl)c5)c4)sc3C(N)=O)cc2)CC1,Activity,Raji [1],24.53%
same,Activity,Ramos [2],55.48%
same,Activity,Ramos [3],6.43%
same,Activity,Raji [4],0%
same,Activity,Ramos [5],2.23%
same,Activity,Raji [6],54%
same,Activity,Raji [7],32%
same,viability at 5 µM,Ramos [8],1.55%
same,Activity,Raji [9],0.091%
same,Activity,Ramos [10],72.4%
same,Activity,Ramos [11],1.88%
same,Activity,Ramos [12],14.14%
same,inhibition at 40 µM,Ramos [13],97.5%
same,viability at 1 µM,Ramos [14],95.7%
same,Activity,Ramos [15],2.17%
same,Activity,Raji [16],67.7%
same,Activity,Raji [17],16.19%
same,Activity,Ramos [18],1.61%
same,Activity,Raji [19],0%
same,inhibition at 40 µM,Raji [20],94.4%
same,Activity,Ramos [21],0.28%
same,Activity,Raji [22],33.63%
same,IC50,Raji [23],6.23 µM
same,Activity,Ramos [24],2.04%
same,viability at 3 µM,Ramos [25],87.3%
same,Activity,Raji [26],82.55%
same,Activity,Raji [27],1.88%
same,Activity,Raji [28],0.01%
same,viability at 1 µM,Raji [29],97.6%
same,IC50,Ramos [30],4.83 µM
same,inhibition,[31],Dose-dependent effect
